Measured values from ChEMBL document CHEMBL1275269, “Cyclization of some carbothioamide derivatives containing antipyrine and triazole moieties and investigation of their antimicrobial activities” (2010).
Calls of active or inactive are those of the source. The calls are words filed in the database; no cut-off is given here.

Tests used:
Klebsiella aerogenes = assay: Antibacterial activity against Enterobacter aerogenes ATCC 13048 after 18 hrs by agar-well diffusion method; type: functional; further: test concentration or dose not given here
How it was run: (§1)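 Microorganisms flood-inoculated onto the surface of Mueller-Hinton agar or Sabouraud dextrose agar, then dried. 5 mm diameter wells cut into the agar with a sterile cork-borer.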

Pseudomonas aeruginosa = assay: Antibacterial activity against Pseudomonas aeruginosa ATCC 43288 after 18 hrs by agar-well diffusion method; type: functional; how it was run: as §1; further: test concentration or dose not given here
Aspergillus niger = assay: Antifungal activity against Aspergillus niger RSKK 4017 after 18 hrs by agar-well diffusion method; type: functional, organism-based; how it was run: as §1
Enterococcus faecalis = assay: Antibacterial activity against Enterococcus faecalis ATCC 29212 after 18 hrs by agar-well diffusion method; type: functional; how it was run: as §1; on IZ: test concentration or dose not given here
Staphylococcus aureus = assay: Antibacterial activity against Staphylococcus aureus ATCC 25923 after 18 hrs by agar-well diffusion method; type: functional; how it was run: as §1; on IZ: test concentration or dose not given here
[1] = test system: Mycolicibacterium smegmatis; assay: Antibacterial activity against Mycobacterium smegmatis ATCC 607 after 18 hrs by agar-well diffusion method; type: functional; how it was run: as §1; further: test concentration or dose not given here
[2] = test system: Yersinia pseudotuberculosis; assay: Antibacterial activity against Yersinia pseudotuberculosis ATCC 911 after 18 hrs by agar-well diffusion method; type: functional
How it was run: (§2)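 Organisms flood-inoculated onto the agar surface and dried. Five-millimetre wells were cut with a sterile cork-borer, and test substance was delivered into each well.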

Candida albicans = assay: Antifungal activity against Candida albicans ATCC 60193 after 18 hrs by agar-well diffusion method; type: functional
How it was run: (§3)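 Yeast flood-inoculated onto Sabouraud dextrose agar and dried. Five-millimetre wells were cut with a sterile cork-borer, and test substance was delivered into each well.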

Candida tropicalis = assay: Antifungal activity against Candida tropicalis ATCC 13803 after 18 hrs by agar-well diffusion method; type: functional; how it was run: as §3
Escherichia coli = assay: Antibacterial activity against Escherichia coli ATCC 25922 after 18 hrs by agar-well diffusion method; type: functional; how it was run: as §1; further: test concentration or dose not given here
Bacillus cereus = assay: Antibacterial activity against Bacillus cereus 702 after 18 hrs by agar-well diffusion method; type: functional; how it was run: as §1; on IZ: test concentration or dose not given here
Saccharomyces cerevisiae = assay: Antifungal activity against Saccharomyces cerevisiae RSKK 251 after 18 hrs by agar-well diffusion method; type: functional; how it was run: as §2

## Cc1c(-n2c(Cc3ccc(Cl)cc3)nn(Cc3nnc(S)n3-c3ccc(F)cc3)c2=O)c(=O)n(-c2ccccc2)n1C
Klebsiella aerogenes
  inhibition zone (IZ): 30 mm
Pseudomonas aeruginosa
  inhibition zone (IZ): 28 mm
Aspergillus niger
  Activity: Active
Enterococcus faecalis
  inhibition zone (IZ): 28 mm
Staphylococcus aureus
  inhibition zone (IZ): 30 mm
[1]
  inhibition zone (IZ): 30 mm
[2]
  inhibition zone (IZ): 30 mm
Candida albicans
  Activity: Active
Candida tropicalis
  Activity: Active
Escherichia coli
  inhibition zone (IZ): 35 mm
Bacillus cereus
  inhibition zone (IZ): 30 mm
Saccharomyces cerevisiae
  Activity: Active

## Cc1c(-n2c(Cc3ccc(Cl)cc3)nn(Cc3nnc(NCc4ccccc4)s3)c2=O)c(=O)n(-c2ccccc2)n1C
Klebsiella aerogenes
  inhibition zone (IZ): 25 mm
Pseudomonas aeruginosa
  inhibition zone (IZ): 30 mm
Aspergillus niger
  Activity: Active
Enterococcus faecalis
  Activity: Active
Staphylococcus aureus
  Activity: Active
[1]
  inhibition zone (IZ): 25 mm
[2]
  inhibition zone (IZ): 25 mm
Candida albicans
  Activity: Active
Candida tropicalis
  Activity: Active
Escherichia coli
  inhibition zone (IZ): 25 mm
Bacillus cereus
  Activity: Active
Saccharomyces cerevisiae
  Activity: Active

## Cc1c(-n2c(Cc3ccc(Cl)cc3)nn(Cc3nnc(S)n3-c3ccccc3)c2=O)c(=O)n(-c2ccccc2)n1C
Klebsiella aerogenes
  inhibition zone (IZ): 25 mm
Pseudomonas aeruginosa
  inhibition zone (IZ): 30 mm
Aspergillus niger
  Activity: Active
Enterococcus faecalis
  inhibition zone (IZ): 20 mm
Staphylococcus aureus
  inhibition zone (IZ): 25 mm
[1]
  inhibition zone (IZ): 34 mm
[2]
  inhibition zone (IZ): 30 mm
Candida albicans
  Activity: Active
Candida tropicalis
  Activity: Active
Escherichia coli
  inhibition zone (IZ): 25 mm
Bacillus cereus
  inhibition zone (IZ): 30 mm
Saccharomyces cerevisiae
  Activity: Active
